In ChEMBL document CHEMBL4402603, “Structure-Activity Relationship of SPOP Inhibitors against Kidney Cancer” (J Med Chem, 2020):
Active and inactive are the calls of the source. The rule behind the calls is not given here.

Tests used:
A498 [1] = assay: Antiproliferative activity against human A498 cells assessed as reduction in cell viability at 30 uM incubated for 72 hrs by MTT assay relative to control; assay type: functional; settings: A498, 72 h
Procedure, shortened: (§1)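 MTT read-out. Cells seeded at 1,000-2,200/well, grown 12 hr at 37 °C, then compound added for 72 hr. MTT for 4 hr, formazan dissolved in DMSO, absorbance at 490 nm. Untreated-cell OD taken as 100% proliferation; inhibition reported at 30 μM.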

OS-RC-2 [2] = assay: Antiproliferative activity against human OS-RC2 cells assessed as reduction in cell viability at 30 uM incubated for 72 hrs by MTT assay relative to control; assay type: functional; settings: OS-RC-2, 72 h; procedure, shortened: as §1
A498 [3] = assay: Antiproliferative activity against human A498 cells assessed as reduction in cell viability incubated for 72 hrs by MTT assay; assay type: functional, cell-based; settings: A498, 72 h
Procedure, shortened: (§2)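 MTT read-out. Cells seeded at 1,000-2,200/well, grown 12 hr at 37 °C before compound, then exposed 72 hr. MTT for 4 hr, formazan dissolved in DMSO, A490 read. Untreated cells = 100% proliferation. IC50 quantitated; mean ± SD, n = 3.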

OS-RC-2 [4] = assay: Antiproliferative activity against human OS-RC2 cells assessed as reduction in cell viability incubated for 72 hrs by MTT assay; assay type: functional, cell-based; settings: OS-RC-2, 72 h; procedure, shortened: as §2
[5] = Solubility of compound in cell culture medium in presence of 0.2 % DMSO; assay type: physicochemical
Procedure, shortened: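 Solubility determined in cell culture medium containing 0.2% DMSO.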

A498 [6] = assay: Inhibition of colony formation in human A498 cells at 1 to 5 uM incubated for 12 days by crystal violet dye based assay; assay type: functional, cell-based
Procedure, shortened: (§3)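 Cells seeded at 1,000/well, grown 12 days at 37 °C, 5% CO2, medium renewed every 3 days. Fixed with 10% acetic acid/10% methanol for 15 min, stained with 1% crystal violet for 10 min.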

OS-RC-2 [7] = assay: Inhibition of colony formation in human OS-RC2 cells at 1 to 5 uM incubated for 12 days by crystal violet dye based assay; assay type: functional, cell-based; procedure, shortened: as §3
[8] = biological target: Speckle-type POZ protein (Homo sapiens) (UniProt O43791); assay: Inhibition of SPOP signalling in human OS-RC2 cells assessed as accumulation of PTEN at 5 to 15 uM incubated for 12 hrs by Western blot analysis; assay type: cell-based
[9] = biological target: Speckle-type POZ protein (Homo sapiens) (UniProt O43791); assay: Binding affinity to recombinant N-terminal GST/His-tagged MATH binding domain SPOP (unknown origin) expressed in Escherichia coli BL21 (DE3) assessed as change in melting temperature at 10 fold compound incubated for 15 mins by nano differential scanning fluorimetry (reference value: -1.7 degreeC)
[10] = biological target: Speckle-type POZ protein (Homo sapiens) (UniProt O43791); assay: Binding affinity to recombinant N-terminal GST/His-tagged MATH binding domain SPOP (unknown origin) expressed in Escherichia coli BL21 (DE3) assessed as change in melting temperature at 20 fold compound incubated for 15 mins by nano differential scanning fluorimetry (reference value: -3.8 degreeC)
[11] = biological target: Speckle-type POZ protein (Homo sapiens) (UniProt O43791); assay: Binding affinity to recombinant N-terminal GST/His-tagged SPOP (unknown origin) MATH binding domain expressed in Escherichia coli BL21 (DE3) assessed as change in melting temperature at 5 fold compound by SYPRO Orange dye based differential scanning fluorimetry (reference value: -1.7 degreeC)
[12] = biological target: Speckle-type POZ protein (Homo sapiens) (UniProt O43791); assay: Binding affinity to recombinant N-terminal GST/His-tagged SPOP (unknown origin) MATH binding domain expressed in Escherichia coli BL21 (DE3) assessed as change in melting temperature at 1 fold compound by SYPRO Orange dye based differential scanning fluorimetry (reference value: -1.7 degreeC)
[13] = biological target: Speckle-type POZ protein (Homo sapiens) (UniProt O43791); assay: Binding affinity to recombinant N-terminal GST/His-tagged SPOP (unknown origin) MATH binding domain expressed in Escherichia coli BL21 (DE3) assessed as change in melting temperature at 10 fold compound by SYPRO Orange dye based differential scanning fluorimetry (reference value: -1.7 degreeC)

Sequence of Speckle-type POZ protein (Homo sapiens) (O43791 whole entry, the tested form may be a part): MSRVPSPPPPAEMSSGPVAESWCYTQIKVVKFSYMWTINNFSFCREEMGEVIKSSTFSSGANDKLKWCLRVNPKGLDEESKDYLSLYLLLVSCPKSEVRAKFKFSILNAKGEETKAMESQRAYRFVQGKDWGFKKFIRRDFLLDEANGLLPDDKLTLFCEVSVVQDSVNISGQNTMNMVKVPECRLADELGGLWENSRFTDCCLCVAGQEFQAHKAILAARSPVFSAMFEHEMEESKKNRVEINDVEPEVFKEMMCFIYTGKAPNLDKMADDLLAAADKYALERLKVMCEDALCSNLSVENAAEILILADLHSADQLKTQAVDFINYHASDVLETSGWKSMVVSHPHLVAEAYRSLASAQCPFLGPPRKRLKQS

For `CCN(CC)CCn1c(=N)c(C(=O)NCCCN2CCOCC2)cc2c(=O)n3cccc(C)c3nc21`, the inhibition at 30 µM (A498 [1]) was 86%, the inhibition at 30 µM (OS-RC-2 [2]) was 89% and the IC50 (A498 [3]) was 3.5 µM. It also gave an IC50 (OS-RC-2 [4]) of 3.9 µM.

With `COc1ccc(CCNC(=O)c2cc3c(=O)n4cccc(C)c4nc3n(CCc3cccs3)c2=N)cc1` the inhibition at 30 µM (A498 [1]) was 87%, the inhibition at 30 µM (OS-RC-2 [2]) was 75% and the IC50 (A498 [3]) was 2.8 µM. For the same compound, the IC50 (OS-RC-2 [4]) was 4.2 µM, the solubility [5] was 2.5 to 5 µM and the inhibition (A498 [6]) was “Active”. For the same compound, the inhibition (OS-RC-2 [7]) was “Active” and the inhibition [8] was “Active”.

`Cc1cccn2c(=O)c3cc(C(=O)NCCCN4CCOCC4)c(=N)n(CCc4ccccc4)c3nc12` showed a ΔTm [9] of 2.8 °C, an inhibition at 30 µM (A498 [1]) of 88% and an inhibition at 30 µM (OS-RC-2 [2]) of 90%. It also gave an IC50 (A498 [3]) of 2.7 µM, an IC50 (OS-RC-2 [4]) of 5.8 µM and a solubility [5] of 30 to 45 µM. The inhibition (A498 [6]) was “Active”, the inhibition (OS-RC-2 [7]) was “Active” and the ΔTm [10] was 4 °C. The ΔTm [11] was 3 °C.

In the case of `Cc1cccn2c(=O)c3cc(C(=O)NCCCN4CCOCC4)c(=N)n(CCCc4ccccc4)c3nc12`, the inhibition at 30 µM (A498 [1]) is reported as 90%, the inhibition at 30 µM (OS-RC-2 [2]) is reported as 91% and the IC50 (A498 [3]) is reported as 2.6 µM. The IC50 (OS-RC-2 [4]) was 5.1 µM.

With `Cc1cccn2c(=O)c3cc(C(=O)NCCCN4CCOCC4)c(=N)n(CCc4ccc(F)cc4)c3nc12` the ΔTm [9] was 2.5 °C, the inhibition at 30 µM (A498 [1]) was 90% and the inhibition at 30 µM (OS-RC-2 [2]) was 88%. It also gave an IC50 (A498 [3]) of 3.1 µM, an IC50 (OS-RC-2 [4]) of 6.6 µM and a ΔTm [10] of 2.9 °C. The ΔTm [11] was 2 °C.

`Cc1cccn2c(=O)c3cc(C(=O)NCc4cccnc4)c(=N)n(CCCN4CCOCC4)c3nc12` gave a ΔTm [12] of 0 °C, a ΔTm [9] of 0 °C and an IC50 (A498 [3]) greater than 50 µM. The IC50 (OS-RC-2 [4]) was greater than 50 µM, the ΔTm [10] was 0.2 °C and the ΔTm [11] was 0.3 °C. For the same compound, the ΔTm [13] was 0.3 °C.

For `Cc1ccc(CCn2c(=N)c(C(=O)NCCCN3CCOCC3)cc3c(=O)n4cccc(C)c4nc32)cc1`, the ΔTm [9] was 1.8 °C, the inhibition at 30 µM (A498 [1]) was 91% and the inhibition at 30 µM (OS-RC-2 [2]) was 94%. It also gave an IC50 (A498 [3]) of 2.1 µM, an IC50 (OS-RC-2 [4]) of 5.7 µM and a ΔTm [10] of 2.1 °C. The ΔTm [11] was 2 °C.

Compound `Cc1cccn2c(=O)c3cc(C(=O)NCCc4ccccc4)c(=N)n(CCc4cccs4)c3nc12` has a ΔTm [9] of 3.5 °C, an inhibition at 30 µM (A498 [1]) of 85% and an inhibition at 30 µM (OS-RC-2 [2]) of 52%. The IC50 (A498 [3]) was 5 µM, the IC50 (OS-RC-2 [4]) was 24.2 µM and the ΔTm [10] was 3.7 °C.

`Cc1cccn2c(=O)c3cc(C(=O)NCCCN4CCOCC4)c(=N)n(CCc4cccc(F)c4)c3nc12` showed a ΔTm [9] of 3.7 °C, an inhibition at 30 µM (A498 [1]) of 89% and an inhibition at 30 µM (OS-RC-2 [2]) of 92%. The IC50 (A498 [3]) was 2.4 µM, the IC50 (OS-RC-2 [4]) was 4.6 µM and the ΔTm [10] was 5.3 °C. For the same compound, the ΔTm [11] was 4 °C and the inhibition [8] was “Active”.

Work on `Cc1cccn2c(=O)c3cc(C(=O)NCCCN4CCOCC4)c(=N)n(CCc4ccc(Cl)cc4)c3nc12` yielded a ΔTm [9] of 2.4 °C, an inhibition at 30 µM (A498 [1]) of 90% and an inhibition at 30 µM (OS-RC-2 [2]) of 97%. The IC50 (A498 [3]) was 2.3 µM, the IC50 (OS-RC-2 [4]) was 4 µM and the ΔTm [10] was 3.5 °C.

In the case of `Cc1cccn2c(=O)c3cc(C(=O)NC4CCCCC4)c(=N)n(CCc4cccs4)c3nc12`, the ΔTm [9] is reported as 2.7 °C, the inhibition at 30 µM (A498 [1]) is reported as 90% and the inhibition at 30 µM (OS-RC-2 [2]) is reported as 90%. It also gave an IC50 (A498 [3]) of 6.3 µM, an IC50 (OS-RC-2 [4]) of 5.9 µM and a ΔTm [10] of 2.7 °C. For the same compound, the inhibition [8] was “Active”.

`Cc1cccn2c(=O)c3cc(C(=O)NCCCN4CCOCC4)c(=N)n(CCc4cccs4)c3nc12` showed a ΔTm [9] of 3.2 °C, an inhibition at 30 µM (A498 [1]) of 90% and an inhibition at 30 µM (OS-RC-2 [2]) of 82%. It also gave an IC50 (A498 [3]) of 2.6 µM, an IC50 (OS-RC-2 [4]) of 7.6 µM and a ΔTm [10] of 5.1 °C. For the same compound, the inhibition [8] was “Active”.

`COc1ccc(CCn2c(=N)c(C(=O)NCCCN3CCOCC3)cc3c(=O)n4cccc(C)c4nc32)cc1` gave a ΔTm [9] of 2.5 °C, an inhibition at 30 µM (A498 [1]) of 90% and an inhibition at 30 µM (OS-RC-2 [2]) of 88%. The IC50 (A498 [3]) was 2.8 µM, the IC50 (OS-RC-2 [4]) was 6.5 µM and the ΔTm [10] was 3.6 °C. For the same compound, the ΔTm [11] was 2.7 °C.

`CCCn1c(=N)c(C(=O)NCCCN2CCOCC2)cc2c(=O)n3cccc(C)c3nc21` gave an inhibition at 30 µM (A498 [1]) of 57%, an inhibition at 30 µM (OS-RC-2 [2]) of 66% and an IC50 (A498 [3]) of 6.4 µM. It also gave an IC50 (OS-RC-2 [4]) of 5.2 µM.

Compound `Cc1cccn2c(=O)c3cc(C(=O)NCCCN4CCOCC4)c(=N)n(CCc4ccc(Br)cc4)c3nc12` has a ΔTm [9] of 2.3 °C, an inhibition at 30 µM (A498 [1]) of 89% and an inhibition at 30 µM (OS-RC-2 [2]) of 96%. For the same compound, the IC50 (A498 [3]) was 3 µM, the IC50 (OS-RC-2 [4]) was 5 µM and the solubility [5] was 5 to 10 µM. The inhibition (A498 [6]) was “Active”, the inhibition (OS-RC-2 [7]) was “Active” and the ΔTm [10] was 3.5 °C. It also gave a ΔTm [11] of 1.3 °C.
